According to ChEMBL document CHEMBL1949509, “Fluorinated dual antithrombotic compounds based on 1,4-benzoxazine scaffold” (Eur J Med Chem, 2012):

Key:
Coagulation factor X = Coagulation factor X (Homo sapiens, UniProt P00742); assay: Inhibition of factor 10a using S-2222 as substrate preincubated for 15 mins prior substrate addition measured for every 10 secs by spectrophotometry
Outline: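 Amidolytic chromogenic assay. Factor Xa at 1 mBAEEE/mL final with S-2222 at […] final. Inhibitor at three concentrations, diluted from 10 mmol/L DMSO stock, preincubated with enzyme in HBSA buffer for 15 min at 25 °C. A405 read every 10 s. Run in triplicate. Ki by Cheng–Prusoff from initial linear rates, averaged over concentration combinations.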

[1] = target: Integrin alpha-IIb/beta-3 (Homo sapiens, UniProt P05106+P08514); assay: Displacement of biotinylated fibrinogen from human alpha2b-beta3 receptor after 2 hrs by chemiluminescence assay; format: protein-complex assay
Integrin alpha-IIb/beta-3, sequence (P05106 27-788 limits assumed): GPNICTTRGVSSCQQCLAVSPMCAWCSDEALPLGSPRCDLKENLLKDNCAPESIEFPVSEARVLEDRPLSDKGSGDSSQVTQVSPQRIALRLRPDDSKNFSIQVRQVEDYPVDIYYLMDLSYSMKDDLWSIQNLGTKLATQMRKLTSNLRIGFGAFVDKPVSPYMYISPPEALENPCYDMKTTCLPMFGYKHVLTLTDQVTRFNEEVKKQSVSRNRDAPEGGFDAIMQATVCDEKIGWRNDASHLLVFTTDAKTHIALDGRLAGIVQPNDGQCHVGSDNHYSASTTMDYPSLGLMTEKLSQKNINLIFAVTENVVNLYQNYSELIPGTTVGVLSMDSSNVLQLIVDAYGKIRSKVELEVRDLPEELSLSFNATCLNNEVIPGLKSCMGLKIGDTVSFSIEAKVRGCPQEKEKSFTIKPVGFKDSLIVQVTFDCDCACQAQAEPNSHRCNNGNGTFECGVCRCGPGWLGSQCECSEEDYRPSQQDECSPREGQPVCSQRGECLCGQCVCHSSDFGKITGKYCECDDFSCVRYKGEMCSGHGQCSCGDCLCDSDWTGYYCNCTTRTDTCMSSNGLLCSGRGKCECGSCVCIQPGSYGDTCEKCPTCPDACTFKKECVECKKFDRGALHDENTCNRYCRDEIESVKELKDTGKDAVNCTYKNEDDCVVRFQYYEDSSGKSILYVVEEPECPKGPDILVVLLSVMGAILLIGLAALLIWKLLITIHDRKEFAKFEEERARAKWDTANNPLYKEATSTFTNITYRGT
Integrin alpha-IIb/beta-3, sequence (P08514 32-887 limits assumed): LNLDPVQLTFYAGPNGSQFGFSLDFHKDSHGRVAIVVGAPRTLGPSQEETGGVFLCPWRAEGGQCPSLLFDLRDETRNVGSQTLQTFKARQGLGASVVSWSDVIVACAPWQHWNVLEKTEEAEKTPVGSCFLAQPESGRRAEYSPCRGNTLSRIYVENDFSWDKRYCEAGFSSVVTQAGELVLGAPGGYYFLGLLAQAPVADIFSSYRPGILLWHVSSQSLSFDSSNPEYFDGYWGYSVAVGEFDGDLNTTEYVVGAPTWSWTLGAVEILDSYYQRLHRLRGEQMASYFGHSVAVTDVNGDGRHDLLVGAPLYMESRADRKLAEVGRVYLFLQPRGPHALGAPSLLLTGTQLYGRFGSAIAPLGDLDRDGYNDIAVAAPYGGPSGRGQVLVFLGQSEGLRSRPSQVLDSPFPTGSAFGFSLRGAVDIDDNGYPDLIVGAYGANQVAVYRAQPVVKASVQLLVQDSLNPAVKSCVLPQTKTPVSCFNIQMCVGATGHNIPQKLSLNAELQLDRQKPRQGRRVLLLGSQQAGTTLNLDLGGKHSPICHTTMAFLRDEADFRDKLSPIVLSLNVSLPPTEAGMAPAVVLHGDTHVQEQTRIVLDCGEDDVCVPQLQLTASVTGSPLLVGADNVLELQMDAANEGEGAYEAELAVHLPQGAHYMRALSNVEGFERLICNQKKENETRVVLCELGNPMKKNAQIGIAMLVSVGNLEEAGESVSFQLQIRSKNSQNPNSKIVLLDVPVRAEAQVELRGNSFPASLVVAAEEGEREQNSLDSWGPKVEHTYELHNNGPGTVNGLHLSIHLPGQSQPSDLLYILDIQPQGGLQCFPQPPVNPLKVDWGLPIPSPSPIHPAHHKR
Integrin alpha-IIb/beta-3, sequence (P08514 891-1039 limits assumed): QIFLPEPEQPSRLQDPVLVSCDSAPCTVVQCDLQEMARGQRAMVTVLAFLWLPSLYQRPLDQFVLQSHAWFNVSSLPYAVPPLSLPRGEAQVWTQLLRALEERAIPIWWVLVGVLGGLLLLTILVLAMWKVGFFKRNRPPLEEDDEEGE

Integrin alpha-V/beta-3 = Integrin alpha-V/beta-3 (Homo sapiens, UniProt P05106+P06756); assay: Displacement of biotinylated fibrinogen from human […] receptor after 2 hrs by chemiluminescence assay; format: protein-complex assay
Integrin alpha-V/beta-3, sequence (P05106 27-788 limits assumed): as the sequence (P05106 27-788 limits assumed) above
Integrin alpha-V/beta-3, sequence (P06756 31-889 limits assumed): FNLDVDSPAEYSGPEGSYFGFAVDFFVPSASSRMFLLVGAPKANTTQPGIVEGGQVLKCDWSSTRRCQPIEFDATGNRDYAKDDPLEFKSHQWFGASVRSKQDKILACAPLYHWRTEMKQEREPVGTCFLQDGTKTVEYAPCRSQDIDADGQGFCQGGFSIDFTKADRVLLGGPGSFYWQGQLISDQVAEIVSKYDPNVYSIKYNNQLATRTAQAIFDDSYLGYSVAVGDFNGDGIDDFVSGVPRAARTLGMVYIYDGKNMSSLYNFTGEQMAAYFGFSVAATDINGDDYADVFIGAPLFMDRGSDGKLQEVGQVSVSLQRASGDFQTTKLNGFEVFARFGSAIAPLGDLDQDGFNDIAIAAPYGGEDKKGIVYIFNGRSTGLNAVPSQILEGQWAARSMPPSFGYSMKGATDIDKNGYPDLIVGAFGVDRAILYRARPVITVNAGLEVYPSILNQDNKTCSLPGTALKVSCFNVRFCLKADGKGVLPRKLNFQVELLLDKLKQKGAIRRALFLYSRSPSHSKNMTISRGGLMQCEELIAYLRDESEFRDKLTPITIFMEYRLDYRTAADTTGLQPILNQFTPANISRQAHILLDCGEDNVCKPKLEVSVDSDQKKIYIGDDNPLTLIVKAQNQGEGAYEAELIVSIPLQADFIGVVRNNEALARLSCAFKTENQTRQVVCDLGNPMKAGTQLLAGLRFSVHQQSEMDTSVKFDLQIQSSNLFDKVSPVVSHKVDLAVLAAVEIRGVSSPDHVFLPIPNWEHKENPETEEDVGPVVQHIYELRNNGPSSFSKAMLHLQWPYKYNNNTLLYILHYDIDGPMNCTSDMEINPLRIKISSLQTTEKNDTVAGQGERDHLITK
Integrin alpha-V/beta-3, sequence (P06756 891-1048 limits assumed): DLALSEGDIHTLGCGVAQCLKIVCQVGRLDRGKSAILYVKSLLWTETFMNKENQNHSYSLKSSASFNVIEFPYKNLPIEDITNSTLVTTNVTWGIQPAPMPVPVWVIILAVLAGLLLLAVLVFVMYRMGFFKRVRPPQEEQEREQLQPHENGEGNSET

Prothrombin = Prothrombin (Homo sapiens, UniProt P00734)
[2] = Selectivity ratio of Ki for trypsin to Ki for thrombin
Outline: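 Trypsin at 0.5 nkat/mL with S-2222 at 50 and 100; thrombin at 0.5 NIH E/mL with S-2238 at […]. Triplicates, three inhibitor concentrations.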

[3] = Selectivity ratio of Ki for factor 10a to Ki for thrombin
Outline: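 Factor Xa at 1 mBAEEE/mL with S-2222 at 100 and 200; thrombin at 0.5 NIH E/mL with S-2238 at […]. Triplicates, three inhibitor concentrations.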

Coagulation factor X, sequence (P00742 41-179 limits assumed): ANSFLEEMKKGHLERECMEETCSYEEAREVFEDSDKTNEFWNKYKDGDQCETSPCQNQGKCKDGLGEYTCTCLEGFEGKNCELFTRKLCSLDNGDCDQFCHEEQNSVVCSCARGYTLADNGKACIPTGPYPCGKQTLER
Coagulation factor X, sequence (P00742 235-488 limits assumed): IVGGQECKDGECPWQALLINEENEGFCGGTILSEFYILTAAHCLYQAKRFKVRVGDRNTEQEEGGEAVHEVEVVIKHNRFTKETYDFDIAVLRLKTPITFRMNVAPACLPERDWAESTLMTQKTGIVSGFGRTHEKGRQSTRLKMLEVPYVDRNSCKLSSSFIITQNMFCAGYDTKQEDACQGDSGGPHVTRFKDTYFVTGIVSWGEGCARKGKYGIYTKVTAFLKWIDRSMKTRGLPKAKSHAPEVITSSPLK

SMILES	Ki (Coagulation factor X)	IC50 [1]	IC50 (Integrin alpha-V/beta-3)	Ki (Prothrombin)	Ratio Ki [2]	Ratio Ki [3]
CCOC(=O)CN(Cc1cc(F)cc(F)c1)c1ccc2c(c1)OC(C)(COc1ccc(C(=N)N)cc1)CN2C (configuration not stated)	15 µM	> 100 µM	> 100 µM			
CN1CC(C)(COc2ccc(C(=N)N)cc2)Oc2ccc(N(CC(=O)O)Cc3ccc(F)cc3)cc21 (configuration not stated)	7.7 µM	2 µM	> 100 µM	0.75 µM		
CCOC(=O)CN(Cc1ccccc1)c1ccc2c(c1)OC(C)(COc1ccc(C(=N)N)cc1)CN2C (configuration not stated)		28 µM	> 100 µM	0.32 µM		
CCOC(=O)C(=O)N(Cc1cc(F)cc(F)c1)c1ccc2c(c1)OC(C)(COc1ccc(C(=N)N)cc1)CN2C (configuration not stated)	0.79 µM	> 100 µM	> 100 µM	0.018 µM		
CN1CC(C)(COc2ccc(C(=N)N)cc2)Oc2ccc(N(Cc3cc(F)cc(F)c3)C(=O)C(=O)O)cc21 (configuration not stated)	14 µM	3.4 µM	> 100 µM			
CCOC(=O)C(=O)N(Cc1ccc(F)c(F)c1)c1ccc2c(c1)N(C)CC(C)(COc1ccc(C(=N)N)cc1)O2 (configuration not stated)	4.7 µM	> 100 µM	> 100 µM			
CN1CC(C)(COc2ccc(C(=N)N)cc2)Oc2cc(N(Cc3ccc(F)c(F)c3)C(=O)C(=O)O)ccc21 (configuration not stated)	3.6 µM	31 µM	> 100 µM			
CCOC(=O)CN(Cc1ccccc1)c1ccc2c(c1)N(C)CC(C)(COc1ccc(C(=N)N)cc1)O2 (configuration not stated)		54 µM	> 100 µM			
CCOC(=O)CN(Cc1ccc(F)c(F)c1)c1ccc2c(c1)N(C)CC(C)(COc1ccc(C(=N)N)cc1)O2 (configuration not stated)	8 µM	> 100 µM	> 100 µM	0.83 µM		
CCOC(=O)C(=O)N(Cc1cc(F)cc(F)c1)c1ccc2c(c1)N(C)CC(C)(COc1ccc(C(=N)N)cc1)O2 (configuration not stated)	6 µM	> 100 µM	> 100 µM			
CN1CC(C)(COc2ccc(C(=N)N)cc2)Oc2ccc(N(CC(=O)O)Cc3ccc(F)c(F)c3)cc21 (configuration not stated)	6.5 µM	1.1 µM	> 100 µM	0.33 µM	1.7	20
CCOC(=O)CN(Cc1ccc(F)c(F)c1)c1ccc2c(c1)OC(C)(COc1ccc(C(=N)N)cc1)CN2C (configuration not stated)	1.5 µM	> 100 µM	> 100 µM			
CCOC(=O)C(=O)N(Cc1ccc(F)cc1)c1ccc2c(c1)OC(C)(COc1ccc(C(=N)N)cc1)CN2C (configuration not stated)	2.83 µM	> 100 µM	> 100 µM	0.023 µM		
CN1CC(C)(COc2ccc(C(=N)N)cc2)Oc2ccc(N(Cc3ccc(F)cc3)C(=O)C(=O)O)cc21 (configuration not stated)	16.3 µM	1.8 µM	> 100 µM			
CN1CC(C)(COc2ccc(C(=N)N)cc2)Oc2ccc(N(Cc3ccc(F)c(F)c3)C(=O)C(=O)O)cc21 (configuration not stated)	14 µM	2.5 µM	> 100 µM			
CN1CC(C)(COc2ccc(C(=N)N)cc2)Oc2ccc(N(Cc3cccc(F)c3)C(=O)C(=O)O)cc21 (configuration not stated)	18 µM	2.2 µM	> 100 µM			
CCOC(=O)C(=O)N(Cc1ccc(F)c(F)c1)c1ccc2c(c1)OC(C)(COc1ccc(C(=N)N)cc1)CN2C (configuration not stated)	1.6 µM	> 100 µM	> 100 µM	0.028 µM		
CN1CC(C)(COc2ccc(C(=N)N)cc2)Oc2cc(N(Cc3ccccc3)C(=O)C(=O)O)ccc21 (configuration not stated)		39 µM	> 100 µM			
CCOC(=O)CN(Cc1cc(F)cc(F)c1)c1ccc2c(c1)N(C)CC(C)(COc1ccc(C(=N)N)cc1)O2 (configuration not stated)	9.8 µM	> 100 µM	> 100 µM			

SMILES	Ki (Coagulation factor X)	IC50 [1]	IC50 (Integrin alpha-V/beta-3)	Ki (Prothrombin)	Ratio Ki [2]	Ratio Ki [3]
CN1CC(C)(COc2ccc(C(=N)N)cc2)Oc2cc(N(Cc3cc(F)cc(F)c3)C(=O)C(=O)O)ccc21 (configuration not stated)	1.6 µM	31 µM	> 100 µM			
CN1CC(C)(COc2ccc(C(=N)N)cc2)Oc2ccc(N(CC(=O)O)Cc3cccc(F)c3)cc21 (configuration not stated)	7.6 µM	1.5 µM	> 100 µM	0.67 µM		
CN1CC(C)(COc2ccc(C(=N)N)cc2)Oc2cc(N(CC(=O)O)Cc3ccc(F)c(F)c3)ccc21 (configuration not stated)	4.4 µM	80 µM	> 100 µM	0.81 µM	1.6	5.4
CN1CC(C)(COc2ccc(C(=N)N)cc2)Oc2cc(N(CC(=O)O)Cc3cccc(F)c3)ccc21 (configuration not stated)	6.6 µM	60 µM	> 100 µM	0.32 µM	5	
CCOC(=O)C(=O)N(Cc1cccc(F)c1)c1ccc2c(c1)N(C)CC(C)(COc1ccc(C(=N)N)cc1)O2 (configuration not stated)	4.9 µM	> 100 µM	> 100 µM			
CN1CC(C)(COc2ccc(C(=N)N)cc2)Oc2ccc(N(CC(=O)O)Cc3cc(F)cc(F)c3)cc21 (configuration not stated)	9.8 µM	2.5 µM	> 100 µM	0.76 µM		
CCOC(=O)C(=O)N(Cc1ccccc1)c1ccc2c(c1)N(C)CC(C)(COc1ccc(C(=N)N)cc1)O2 (configuration not stated)		49 µM	> 100 µM			
CCOC(=O)CN(Cc1cccc(F)c1)c1ccc2c(c1)OC(C)(COc1ccc(C(=N)N)cc1)CN2C (configuration not stated)	1.2 µM	> 100 µM	> 100 µM			
CN1CC(C)(COc2ccc(C(=N)N)cc2)Oc2cc(N(Cc3cccc(F)c3)C(=O)C(=O)O)ccc21 (configuration not stated)	4.1 µM	33 µM	> 100 µM			
CCOC(=O)CN(Cc1cccc(F)c1)c1ccc2c(c1)N(C)CC(C)(COc1ccc(C(=N)N)cc1)O2 (configuration not stated)	6.8 µM	> 100 µM	> 100 µM	0.8 µM		
CCOC(=O)C(=O)N(Cc1ccc(F)cc1)c1ccc2c(c1)N(C)CC(C)(COc1ccc(C(=N)N)cc1)O2 (configuration not stated)	5.49 µM	> 10 µM	> 100 µM			
CCOC(=O)C(=O)N(Cc1ccccc1)c1ccc2c(c1)OC(C)(COc1ccc(C(=N)N)cc1)CN2C (configuration not stated)		52 µM	> 100 µM			
CN1CC(C)(COc2ccc(C(=N)N)cc2)Oc2cc(N(CC(=O)O)Cc3ccc(F)cc3)ccc21 (configuration not stated)	5.6 µM	49 µM	> 100 µM	0.24 µM		
CCOC(=O)CN(Cc1ccc(F)cc1)c1ccc2c(c1)N(C)CC(C)(COc1ccc(C(=N)N)cc1)O2 (configuration not stated)	6.66 µM	> 100 µM	> 100 µM	0.72 µM		
CN1CC(C)(COc2ccc(C(=N)N)cc2)Oc2cc(N(Cc3ccc(F)cc3)C(=O)C(=O)O)ccc21 (configuration not stated)	7.7 µM	34 µM	> 100 µM			
CCOC(=O)C(=O)N(Cc1cccc(F)c1)c1ccc2c(c1)OC(C)(COc1ccc(C(=N)N)cc1)CN2C (configuration not stated)	1.6 µM	> 100 µM	> 100 µM	0.019 µM		
CN1CC(C)(COc2ccc(C(=N)N)cc2)Oc2ccc(N(Cc3ccccc3)C(=O)C(=O)O)cc21 (configuration not stated)		2.8 µM	> 100 µM			
CCOC(=O)CN(Cc1ccc(F)cc1)c1ccc2c(c1)OC(C)(COc1ccc(C(=N)N)cc1)CN2C (configuration not stated)	1.6 µM	> 100 µM	> 100 µM	0.36 µM		
CN1CC(C)(COc2ccc(C(=N)N)cc2)Oc2cc(N(CC(=O)O)Cc3cc(F)cc(F)c3)ccc21 (configuration not stated)	4 µM	45 µM	> 100 µM	0.2 µM	6.5	20
